Assay results reported in ChEMBL document CHEMBL1156191, “Characterization of the pharmacophore properties of novel selective estrogen receptor downregulators (SERDs)” (J Med Chem, 2010).
The source made the active and inactive calls. No cut-off for these calls is given here.

Assays:
[1] = molecular target: T1, Estrogen receptor (Homo sapiens) (UniProt P03372); assay: Displacement of [3H]estradiol from full-length human estrogen receptor alpha assessed as relative binding affinity by radiometric assay relative to estradiol
T1 sequence (whole entry): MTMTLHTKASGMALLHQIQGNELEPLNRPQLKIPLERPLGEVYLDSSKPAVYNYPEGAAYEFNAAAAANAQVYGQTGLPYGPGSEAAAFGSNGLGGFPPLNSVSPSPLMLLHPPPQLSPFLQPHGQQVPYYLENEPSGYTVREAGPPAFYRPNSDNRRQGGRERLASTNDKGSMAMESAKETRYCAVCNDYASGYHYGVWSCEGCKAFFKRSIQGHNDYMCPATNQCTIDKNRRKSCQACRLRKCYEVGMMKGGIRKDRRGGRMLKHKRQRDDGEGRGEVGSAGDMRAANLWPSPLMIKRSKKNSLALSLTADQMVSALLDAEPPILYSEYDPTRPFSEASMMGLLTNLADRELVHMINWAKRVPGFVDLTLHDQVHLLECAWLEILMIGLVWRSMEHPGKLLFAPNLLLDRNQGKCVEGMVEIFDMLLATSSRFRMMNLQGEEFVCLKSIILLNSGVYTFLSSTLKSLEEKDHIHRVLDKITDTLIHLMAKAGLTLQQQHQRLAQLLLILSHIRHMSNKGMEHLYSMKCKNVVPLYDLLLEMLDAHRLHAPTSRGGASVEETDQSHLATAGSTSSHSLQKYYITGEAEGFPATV

[2] = molecular target: Estrogen receptor beta (Homo sapiens) (UniProt Q92731); assay: Displacement of [3H]estradiol from full-length human estrogen receptor beta assessed as relative binding affinity by radiometric assay relative to estradiol
Estrogen receptor beta (Homo sapiens), sequence (Q92731 whole entry): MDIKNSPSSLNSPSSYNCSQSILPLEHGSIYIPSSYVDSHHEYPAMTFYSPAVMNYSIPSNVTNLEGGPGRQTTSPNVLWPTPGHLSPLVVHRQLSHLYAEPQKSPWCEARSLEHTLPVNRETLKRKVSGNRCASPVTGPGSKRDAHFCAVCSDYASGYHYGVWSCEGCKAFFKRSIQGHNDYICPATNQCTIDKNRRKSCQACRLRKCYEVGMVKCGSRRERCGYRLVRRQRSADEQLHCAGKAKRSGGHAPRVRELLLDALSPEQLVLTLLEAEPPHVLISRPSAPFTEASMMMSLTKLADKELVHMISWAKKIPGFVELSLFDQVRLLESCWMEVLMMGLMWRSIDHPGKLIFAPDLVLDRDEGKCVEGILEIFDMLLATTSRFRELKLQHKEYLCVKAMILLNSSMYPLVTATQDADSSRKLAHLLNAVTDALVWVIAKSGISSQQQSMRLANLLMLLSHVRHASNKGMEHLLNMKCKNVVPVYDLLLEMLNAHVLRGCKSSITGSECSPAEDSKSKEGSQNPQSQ

[3] = species: Homo sapiens; assay: Ratio of relative binding affinity for human ERbeta to relative binding affinity for human ERalpha
[4] = system: MCF7; assay: Down regulation of ERalpha expression in human MCF7 cell cytoplasmic fraction at 1 uM after 16 hrs by Western blotting; format: functional, cell-based
Summary of the method: (§1)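 MCF-7 cells steroid-depleted five days in phenol red-free medium with 5% charcoal-dextran-treated calf serum, grown to ~80% confluency, then given 1 μM compound or 0.1% EtOH vehicle for 16 h. Cytoplasmic, nuclear, matrix and insoluble fractions or whole-cell lysate prepared. Western blot with anti-ERα (F10) and infrared detection; Sp1 serves as loading reference.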

[5] = system: MCF7; assay: Down regulation of ERalpha expression in human MCF7 cell nuclear fraction at 1 uM after 16 hrs by Western blotting; format: functional, cell-based; summary of the method: as §1
[6] = system: MCF7; assay: Down regulation of ERalpha expression in human MCF7 cell matrix fraction at 1 uM after 16 hrs by Western blotting; format: functional, cell-based; summary of the method: as §1
[7] = system: MCF7; assay: Down regulation of ERalpha expression in human MCF7 cell insoluble fraction at 1 uM after 16 hrs by Western blotting; format: functional, cell-based; summary of the method: as §1
[8] = system: MCF7; assay: Down regulation of ERalpha expression in human MCF7 cell whole cell extract at 1 uM after 16 hrs by Western blotting; format: functional, cell-based; summary of the method: as §1
[9] = system: MCF7; assay: Down regulation of ERalpha expression in human MCF7 cell cytoplasmic fraction at 1 uM treated 16 hrs before estradiol challenge measured after 4 hrs by Western blotting in presence of 1 nM estradiol; format: functional, cell-based
Summary of the method: (§2)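 Steroid-depleted MCF-7 cells (5 d, 5% charcoal-dextran calf serum, phenol red-free medium) exposed 16 h to 1 μM compound, then 1 nM estradiol added for 4 h before fractionation into cytoplasmic, nuclear, matrix, insoluble or whole-cell extracts. ERα detected by Western blot with F10 antibody; Sp1 used as loading reference.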

[10] = system: MCF7; assay: Down regulation of ERalpha expression in human MCF7 cell nuclear fraction at 1 uM treated 16 hrs before estradiol challenge measured after 4 hrs by Western blotting in presence of 1 nM estradiol; format: functional, cell-based; summary of the method: as §2
[11] = system: MCF7; assay: Down regulation of ERalpha expression in human MCF7 cell matrix fraction at 1 uM treated 16 hrs before estradiol challenge measured after 4 hrs by Western blotting in presence of 1 nM estradiol; format: functional, cell-based; summary of the method: as §2
[12] = system: MCF7; assay: Down regulation of ERalpha expression in human MCF7 cell insoluble fraction at 1 uM treated 16 hrs before estradiol challenge measured after 4 hrs by Western blotting in presence of 1 nM estradiol; format: functional, cell-based; summary of the method: as §2
[13] = system: MCF7; assay: Down regulation of ERalpha expression in human MCF7 cell whole cell extract at 1 uM treated 16 hrs before estradiol challenge measured after 4 hrs by Western blotting in presence of 1 nM estradiol; format: functional, cell-based; summary of the method: as §2
[14] = molecular target: T1, Estrogen receptor (Homo sapiens); assay: Effect on ERalpha-mediated transcriptional activity in human MCF7 cells assessed as reduction of estradiol-induced activation of pS2 mRNA expression at 1 uM treated 16 hrs before estradiol challenge measured after 4 hrs by RT-PCR analysis; format: cell-based
Summary of the method: (§3)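 MCF-7 cells steroid-depleted seven days in phenol red-free medium with 5% charcoal-dextran calf serum, grown to ~80% confluency, then given 1 μM compound 16 h followed by 0.1% ethanol vehicle or 1 nM estradiol for 4 h. Total RNA reverse transcribed and target mRNA quantified by real-time PCR. Repeated-measures one-way ANOVA with Tukey test.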

[15] = molecular target: T1, Estrogen receptor (Homo sapiens); assay: Effect on ERalpha-mediated transcriptional activity in human MCF7 cells assessed as reduction of estradiol-induced activation of progesterone receptor mRNA expression at 1 uM treated 16 hrs before estradiol challenge measured after 4 hrs by RT-PCR analysis; format: cell-based; summary of the method: as §3
[16] = molecular target: T1, Estrogen receptor (Homo sapiens); assay: Effect on ERalpha-mediated transcriptional activity in human MCF7 cells assessed as reduction of estradiol-induced activation of carbonic anhydrase 12 mRNA expression at 1 uM treated 16 hrs before estradiol challenge measured after 4 hrs by RT-PCR analysis; format: cell-based; summary of the method: as §3

| SMILES | relative binding affinity (RBA) [1] | relative binding affinity (RBA) [2] | Ratio [3] | Activity [4] | Activity [5] | Activity [6] | Activity [7] | Activity [8] | Activity [9] | Activity [10] | Activity [11] | Activity [12] | Activity [13] | Activity [14] | Activity [15] | Activity [16] |
| --- | --- | --- | --- | --- | --- | --- | --- | --- | --- | --- | --- | --- | --- | --- | --- | --- |
| COP(=O)(O)/C=C/c1ccc(C(=C2C3CCCC2CCC3)c2ccc(O)cc2)cc1 | 7.5 | 7.7 | 1 |  |  |  |  |  |  |  |  |  |  |  |  |  |
| O=C(O)/C=C/c1ccc(C(=C2CCCCC2)c2ccc(O)cc2)cc1 |  |  |  | inactive | inactive | inactive | inactive | inactive | Active | Active | Active | Active | Active |  |  |  |
| O=C(O)CC/C=C/c1ccc(C(=C2C3CCCC2CCC3)c2ccc(O)cc2)cc1 | 13.1 | 24.6 | 1.9 |  |  |  |  |  |  |  |  |  |  |  |  |  |
| C[C@]12CC[C@@H]3c4ccc(O)cc4C[C@@H](CCCCCCCCC[S+]([O-])CCCC(F)(F)C(F)(F)F)[C@H]3[C@@H]1CC[C@@H]2O (stereo partly drawn) |  |  |  | Active | Active | Active | Active | Active |  |  |  |  |  |  |  |  |
| CCC(=C(c1ccc(O)cc1)c1ccc(/C=C/C(=O)O)cc1)c1ccccc1 |  |  |  | Active | inactive | inactive | inactive | inactive | Active | Active | Active | Active | Active | Active | Active | Active |
| O=C(O)CCC/C=C/c1ccc(C(=C2C3CCCC2CCC3)c2ccc(O)cc2)cc1 | 38.5 | 62.8 | 1.6 |  |  |  |  |  |  |  |  |  |  |  |  |  |
| O=C(O)CCCC/C=C/c1ccc(C(=C2C3CCCC2CCC3)c2ccc(O)cc2)cc1 | 87.4 | 81.1 | 0.93 | inactive | inactive | inactive | inactive | inactive |  |  |  |  |  |  |  |  |
| O=C(O)CCCCCCCCCCOc1ccc(C(=C2C3CCCC2CCC3)c2ccc(O)cc2)cc1 |  |  |  | inactive | inactive | inactive | inactive | inactive |  |  |  |  |  |  |  |  |
| O=C(O)/C=C/c1ccc(C(=C2C3CCCC2CCC3)c2ccc(O)cc2)cc1 |  |  |  | Active | inactive | inactive | inactive | inactive | Active | Active | Active | Active | Active | Active | Active | Active |
| Oc1ccc(C(=C2CCCCC2)c2ccc(O)cc2)cc1 | 68 | 334 |  |  |  |  |  |  |  |  |  |  |  |  |  |  |
| O=C(O)C/C=C/c1ccc(C(=C2C3CCCC2CCC3)c2ccc(O)cc2)cc1 | 9 | 23.1 | 2.6 |  |  |  |  |  |  |  |  |  |  |  |  |  |
